Common to all, as to format: biochemical
Assay [1] concerns the target T1, E340D mutant bovine olfactory CNG channel (Bos taurus, UniProt Q03041, E340D).
T1 sequence (Q03041 1-663 E340D): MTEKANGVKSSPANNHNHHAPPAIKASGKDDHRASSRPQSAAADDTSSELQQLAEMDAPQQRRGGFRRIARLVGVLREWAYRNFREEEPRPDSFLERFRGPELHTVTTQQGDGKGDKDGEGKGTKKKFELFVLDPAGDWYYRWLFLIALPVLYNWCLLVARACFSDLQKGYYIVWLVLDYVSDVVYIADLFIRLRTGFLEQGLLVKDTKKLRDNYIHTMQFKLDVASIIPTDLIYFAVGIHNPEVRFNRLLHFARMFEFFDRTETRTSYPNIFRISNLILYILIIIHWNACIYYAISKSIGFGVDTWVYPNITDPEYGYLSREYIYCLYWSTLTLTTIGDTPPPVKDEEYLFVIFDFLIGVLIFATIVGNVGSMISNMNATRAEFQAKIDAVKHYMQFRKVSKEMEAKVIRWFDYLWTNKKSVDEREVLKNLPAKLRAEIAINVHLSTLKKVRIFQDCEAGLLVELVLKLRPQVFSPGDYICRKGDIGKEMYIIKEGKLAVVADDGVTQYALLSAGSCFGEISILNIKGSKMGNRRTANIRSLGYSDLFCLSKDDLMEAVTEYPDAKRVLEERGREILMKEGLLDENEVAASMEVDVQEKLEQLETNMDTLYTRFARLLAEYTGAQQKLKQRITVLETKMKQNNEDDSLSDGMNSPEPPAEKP
Kind of assay: Blockage of macroscopic current by external Ca2+ or Mg2+, outside-out patches. The note with it: for Ki: mean ± SD. In outline:
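Xenopus oocytes injected with wild-type or mutant channel mRNA; outside-out patches with 100 μM cGMP in the pipette. Bath: 110 mM NaCl, 2 mM EDTA, 10 mM HEPES, pH 7.4, plus Ca2+ (NTA-buffered) or Mg2+ (EDTA-buffered); unbuffered above 0.1 mM. Five 1-s ramps (−80 to +80 mV) averaged, leak subtracted. Current normalised to divalent-free current at the same voltage, Hill-fitted per patch; Ki and n given as mean ± SD.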

The target of assay [2] is T2, wild-type bovine olfactory CNG channel (α3 subunit) (Bos taurus, UniProt Q03041).
T2 sequence (Q03041 1-663): T1 sequence (Q03041 1-663 E340D) with D340E
Kind of assay: Divalent cation permeation, outside-out patches in bi-ionic conditions. Particulars: for reversal potential, V rev: internal Na. An outline of the steps: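 Outside-out oocyte patches; the pipette held 1 mM cGMP and 110 mM NaCl. External 110 mM NaCl was replaced by 73.3 mM CaCl2 or MgCl2. From a 0 mV holding potential, 150-ms steps were given from −80 to +80 mV in 20-mV increments. I_Ca/I_Na was taken at −80 mV, and reversal potential under bi-ionic conditions (internal Na+, external divalent); mean ± SD.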

The target in assay [3] is T3, E340Q mutant bovine olfactory CNG channel (Bos taurus, UniProt Q03041, E340Q).
T3 sequence (Q03041 1-663 E340Q): T1 sequence (Q03041 1-663 E340D) with D340Q

In assay [4] the target is T3, E340Q mutant bovine olfactory CNG channel. Description: Estimate from current variance versus mean amplitude of macroscopic currents. The note with it: estimated from variance/mean at various cGMP concentrations. An outline of the steps: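 Single-channel amplitude not directly measurable. Assuming a single open state, current amplitude and maximal open probability were estimated from the relation between current variance and mean amplitude of macroscopic currents recorded at various cGMP concentrations, in patches from mRNA-injected Xenopus oocytes.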

Residue numbers refer to the chain shown, from its start. Like-named read-outs stand apart in the source and are kept apart here.

Take `[Ca+2]` [Ca^2+]: in assay [1] (external Ca2+, +80 mV), the “n, Hill coefficient of blockage” value turned out to be 1.3 ± 0.5 and the Ki – broadly, the equilibrium dissociation constant of an inhibitor or competing ligand from its target – turned out to be 18 ± 10 µM. For the same compound, in assay [1] (external Ca2+, −80 mV), the “n, Hill coefficient of blockage” value is 1.2 ± 0.5 and the affinity corresponds to a Ki of 47 ± 7 µM. Moreover, in assay [2] (external Ca2+), the “reversal potential, V rev” value is recorded as 25 ± 6 mV. Besides, the “I Ca/I Na” value in assay [2] (−80 mV, external 73.3 mM CaCl2 vs 110 mM NaCl) is 0.049 ± 0.004.

On to `[Mg+2]` [Mg^2+], for which, in assay [1] (external Mg2+, +80 mV), the “n, Hill coefficient of blockage” value came to 0.9 ± 0.2 and the Ki is 155 ± 56 µM. Further, in assay [1] (external Mg2+, −80 mV), the “n, Hill coefficient of blockage” value was 0.7 ± 0.2 and the Ki came to 53 ± 17 µM. In addition, in assay [2] (external Mg2+), the “reversal potential, V rev” value amounted to 45 ± 7 mV.

With `Nc1nc2c(ncn2[C@@H]2O[C@@H]3COP(=O)(O)O[C@H]3[C@H]2O)c(=O)[nH]1` [cGMP], the “n(−80 mV), Hill coefficient” value in assay [3] (cGMP) is 2.7 ± 0.5. Moreover, in assay [3] (cGMP-gated current), the “I(−80 mV)/I(+80 mV)” value turned out to be 0.19 ± 0.06. Further, the EC50 in assay [3] (read-out: K 1/2, cGMP, +80 mV) is 4 ± 1.2 µM; in assay [3] (read-out: K 1/2, cGMP, −80 mV), 5.6 ± 1.7 µM; in assay [3] (read-out: K 1/2,cG, −80 mV, single patch, Fig. 1 fit), 4.8 µM. In addition, in assay [3] (−80 mV, single patch, Fig. 1 fit), the “n cG” value turned out to be 2.4. For the same compound, in assay [4], the maximal open probability is listed as 0.9.

Values taken from publication PMC2233693 (The Journal of General Physiology, 2000).
